Laboratory results reported in ChEMBL document CHEMBL5149984, “Discovery of HN37 as a Potent and Chemically Stable Antiepileptic Drug Candidate” (J Med Chem, 2021).

How the values were obtained:
[1] = biological target: Potassium voltage-gated channel subfamily KQT member 2 (Rattus norvegicus) (UniProt O88943); assay: Agonist activity at rat Kv7.2 channel expressed in CHO cells assessed as shift of half voltage of maximal activation at 10 uM by whole cell patch clamp based electrophysiological method; conditions: filed as agonist
Chain of Potassium voltage-gated channel subfamily KQT member 2 (Rattus norvegicus) (O88943 whole entry, the tested form may be a part): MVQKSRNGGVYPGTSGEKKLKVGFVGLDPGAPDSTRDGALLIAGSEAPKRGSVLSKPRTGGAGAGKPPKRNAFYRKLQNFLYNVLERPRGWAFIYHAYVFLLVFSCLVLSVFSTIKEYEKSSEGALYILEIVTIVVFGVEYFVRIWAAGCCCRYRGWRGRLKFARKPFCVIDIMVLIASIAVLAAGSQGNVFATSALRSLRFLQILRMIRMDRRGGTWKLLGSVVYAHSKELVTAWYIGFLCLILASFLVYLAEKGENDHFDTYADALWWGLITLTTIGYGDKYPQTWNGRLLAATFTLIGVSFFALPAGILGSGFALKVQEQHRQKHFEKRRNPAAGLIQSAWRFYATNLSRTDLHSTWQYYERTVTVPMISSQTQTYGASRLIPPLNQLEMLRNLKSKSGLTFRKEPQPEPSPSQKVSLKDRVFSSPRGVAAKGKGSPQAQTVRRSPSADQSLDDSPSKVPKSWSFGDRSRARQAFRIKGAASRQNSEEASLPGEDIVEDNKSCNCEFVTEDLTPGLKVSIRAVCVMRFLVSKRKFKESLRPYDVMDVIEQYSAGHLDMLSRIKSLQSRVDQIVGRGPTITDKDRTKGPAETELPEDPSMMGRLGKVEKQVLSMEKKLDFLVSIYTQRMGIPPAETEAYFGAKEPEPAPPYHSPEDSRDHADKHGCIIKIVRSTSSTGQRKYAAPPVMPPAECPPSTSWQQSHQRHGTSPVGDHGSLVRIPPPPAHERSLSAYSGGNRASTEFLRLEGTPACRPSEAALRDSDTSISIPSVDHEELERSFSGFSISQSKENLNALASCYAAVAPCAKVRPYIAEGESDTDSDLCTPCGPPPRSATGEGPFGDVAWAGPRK
Outline: (§1)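 Rat KCNQ2 cotransfected with EGFP plasmid by Lipofectamine 3000 into CHO cells (DMEM/F12, 10% FBS; split 24 h before transfection). Whole-cell recording at room temperature. Pipette: 145 mM KCl, 1 mM MgCl2, 5 mM EGTA, 10 mM HEPES, 5 mM MgATP, pH 7.3. Bath, constantly perfused: 140 mM NaCl, 5 mM KCl, 2 mM CaCl2, 1.5 mM MgCl2, 10 mM glucose, 10 mM HEPES, pH 7.4. Signals filtered at 1 kHz. Compound at 10 μM. I/I0 is outward current amplitude with over without compound. ΔV1/2 is the shift in V1/2 from Boltzmann fits of activation curves. Mean ± SEM.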

[2] = biological target: Potassium voltage-gated channel subfamily KQT member 2 (Rattus norvegicus) (UniProt O88943); assay: Agonist activity at rat Kv7.2 channel expressed in CHO cells assessed as amplitude change of outward current at 10 uM by whole cell patch clamp based electrophysiological method; conditions: filed as agonist; outline: as §1
[3] = Neurotoxicity in po dosed Kunming mouse assessed as motor impairment after 1 hr by rotarod test; type: toxicity, organism-based; conditions: in vivo, po, 1 h
Outline: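 Male KM mice dosed intragastrically with compound freshly suspended in 0.5% CMC-Na. Rotarod performance scored 1 h after dosing as the fraction of animals showing motor impairment. Fisher's exact test versus vehicle; TD50 from nonlinear dose−response fit.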

Mus musculus [4] = organism: Mus musculus; assay: Anticonvulsant activity in Kunming mouse assessed as reduction in MES-induced seizure after 1 hr; type: functional
Outline: (§2)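 MES test in male KM mice. Compounds freshly suspended in 0.5% CMC-Na and given by gavage at 20 mL/kg; 160 V stimulus through ear clips. Protection scored as absence of hindlimb tonic extension; time course at 0.25, 0.5, 1 and 2 h, otherwise tested at 1 h. ED50 from dose−response by nonlinear regression; Fisher's exact test versus vehicle.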

Mus musculus [5] = organism: Mus musculus; assay: Anticonvulsant activity in Kunming mouse assessed as reduction in Sc-PTZ induced seizure after 1 hr; type: functional
Outline: (§3)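 sc-PTZ test in male KM mice. Compound suspended in 0.5% CMC-Na and given orally 1 h before PTZ (freshly dissolved in normal saline, 100 mg/kg). Protection against clonic seizures scored; ED50 by nonlinear regression.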

Mus musculus [6] = organism: Mus musculus; assay: Anticonvulsant activity in C57BL/6 mouse 6 Hz seizure model at 32 mA measured after 1 hr; type: functional
Mus musculus [7] = organism: Mus musculus; assay: Anticonvulsant activity in C57BL/6 mouse 6 Hz seizure model at 44 mA measured after 1 hr; type: functional
Mus musculus [8] = assay: Anticonvulsant activity in MES induced Kunming mouse model of seizure at 30 mg/kg, po after 1 hr; type: functional; outline: as §2
Mus musculus [9] = assay: Anticonvulsant activity in pentylenetetrazol induced Kunming mouse model of seizure at 30 mg/kg, po after 1 hr; type: functional; outline: as §3

Structure (SMILES)	Activity [1] [mV]	Activity [2]	further results
C#CCN(Cc1cccc(OC)c1)c1ccc(NC(=O)OC)cc1	-12.5	2.72	–
C#CCN(Cc1ccc(F)cc1)c1ccccc1NC(=O)OC	–	0.95	–
C#CCN(Cc1ccc(F)cc1)c1ccc(NC(=O)OCc2ccccc2)cc1	-11.5	2.09	–
C#CCN(Cc1ccc(F)c(C(F)(F)F)c1)c1ccc(NC(=O)OC)cc1	-15.6	1.33	–
C#CCN(Cc1ccc(F)cc1)c1ccc(NC(=O)OC)cc1F	-9.06	1.39	–
C#CCN(Cc1ccc(F)cc1)c1ccc(NC(C)=O)cc1	-6.09	1.8	–
C#CCN(Cc1ccc(F)cc1)c1ccc(NC(=O)OCC=C)cc1	-14.5	1.01	–
C#CCN(Cc1ccc(F)cc1)c1ccc(NC(=O)OC)cc1C	-3.42	1.4	–
C#CCN(Cc1ccc(F)cc1)c1ccc(NC(=O)OC)c(OC(F)(F)F)c1	-13.2	1.24	–
C#CCN(Cc1cccc(F)c1)c1ccc(NC(=O)OC)cc1	-21.1	2.33	–
C#CCN(Cc1ccc(F)c(F)c1)c1ccc(NC(=O)OC)cc1	-14.9	2.52	–
C#CCN(Cc1ccc(F)cc1)c1ccc(NC(=O)OC)c(F)c1	-22	2.09	–
CC[C@H](C(N)=O)N1CCCC1=O [LEVITIRACETAM]	–	–	Activity [3]: > 500 mg/kg; ED50 (Mus musculus [4]): > 500 mg/kg; ED50 (Mus musculus [5]): > 500 mg/kg; ED50 (Mus musculus [6]): 41.5 mg/kg; ED50 (Mus musculus [7]): 376 mg/kg
C#CCN(Cc1ccc(F)cc1)c1ccc(NC(=O)OCC2COC(C)(C)O2)cc1 (stereo not drawn)	-3.95	2.11	–
C#CCN(Cc1ccc(F)cc1)c1c(C)cc(NC(=O)OC)cc1C	13.5	0.72	–
C#CCN(Cc1ccc(F)cc1)c1ccc(NC(=O)OC(C)(C)C)cc1	-19.4	1.05	–
C#CCN(Cc1ccc(F)cc1)c1ccc(NC(=O)OC)c(C#N)c1	-5.1	0.52	–

Structure (SMILES)	Activity [1] [mV]	Activity [2]	further results
CC1(C)O[C@@H]2[C@@H](CO[C@@]3(COS(N)(=O)=O)OC(C)(C)O[C@@H]23)O1 [TOPIRAMATE]	–	–	Activity [3]: 379.2 mg/kg; ED50 (Mus musculus [4]): 35.5 mg/kg; ED50 (Mus musculus [5]): > 200 mg/kg; ED50 (Mus musculus [6]): > 500 mg/kg; ED50 (Mus musculus [7]): > 500 mg/kg
C#CCN(Cc1ccc(C)cc1)c1ccc(NC(=O)OC)cc1	-5.77	1.05	–
C#CCN(Cc1ccc(F)cc1)c1ccc(NC(=O)OC)cc1Cl	-2.06	1.19	–
C#CCN(Cc1ccc(F)cc1)c1ccc(NC(=O)OCC(C)C)cc1	-14.3	1.23	–
C#CCN(Cc1ccccc1F)c1ccc(NC(=O)OC)cc1	-7.6	2.31	–
C#CCN(Cc1ccc(F)cc1)c1ccc(NC(=O)OCC)cc1	-7.26	1.99	–
C#CCN(Cc1ccc(F)cc1)c1ccc(NC(=O)OC)c(C)c1	-23.3	4.8	–
C#CCN(Cc1ccc(F)cc1)c1ccc(NC(=O)OC)c(C(F)(F)F)c1	-10.4	1.42	–
C#CCN(Cc1ccc(F)cc1)c1ccc(NC(=O)OC)cc1	-24.2	3.27	Activity (Mus musculus [8]): 50%; Activity (Mus musculus [9]): 60%
C#CCN(Cc1ccc(F)cc1)c1ccc(NC(=O)OCC)c(N)c1	-47.9	1.53	–
C#CCN(Cc1ccc(F)cc1)c1ccc(F)c(NC(=O)OC)c1	-18.7	2.75	–
C#CCN(Cc1ccc(F)cc1)c1ccc(NC(=O)OC)c(Cl)c1	-7.06	1.09	–
C#CCN(Cc1ccc(F)cc1)c1ccc(NC(=O)OC)cc1C#N	-9.62	1.94	–
C#CCN(Cc1ccc(Br)cc1)c1ccc(NC(=O)OC)cc1	-25.1	3.75	–
C#CCN(Cc1ccccc1Cl)c1ccc(NC(=O)OC)cc1	-16.5	2.29	–
C#CCN(Cc1ccc(F)cc1)c1cccc(NC(=O)OC)c1	3.6	1.65	–
